Screening data deposited in PubChem BioAssay by several laboratories.
Most compounds without a hit are left out; they make up all but 1.6% or so of the library.
EBV gp42 block = inhibitors of Epstein-Barr virus glycoprotein 42; Q1HVG2; Fluorescence polarization binding assay, mP read-out; inhibition, % (tested at 21.74 µM); 0.42% of 220,000 active; AID 1085
eIF4E 4G PPI = blocks eIF4E binding to eIF4G; TR-FRET eIF4E-eIF4GI(517-606) binding, 2 h; inhibition, % at 21.7 µM; 0.37% of 220,000 active; AID 782;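 active = inhibition above about 30%, limit read from the data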;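 also: 0% = full FRET control wells and 100% = background wells lacking eIF4GI fragment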
14-3-3 Bad PPI = disrupts binding of bovine 14-3-3 zeta to phospho-Bad peptide; inhibition, % at 21.7 µM; 0.71% of 220,000 active; TR-FRET 14-3-3zeta/Dy647-pBad peptide displacement, 1 h; P63103; AID 781;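 active = inhibition above about 70%, limit read from the data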;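 also: 0% = full 14-3-3 plus peptide FRET controls and 100% = background without 14-3-3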
PKD1 kinase inh = inhibitors of human PKD1 kinase | Q15139 | PKD1 kinase fluorescence polarization assay | inhibition, % (test concentration not listed) | 0.056% of 200,000 active
Target sequence (Q15139 whole entry, looked up): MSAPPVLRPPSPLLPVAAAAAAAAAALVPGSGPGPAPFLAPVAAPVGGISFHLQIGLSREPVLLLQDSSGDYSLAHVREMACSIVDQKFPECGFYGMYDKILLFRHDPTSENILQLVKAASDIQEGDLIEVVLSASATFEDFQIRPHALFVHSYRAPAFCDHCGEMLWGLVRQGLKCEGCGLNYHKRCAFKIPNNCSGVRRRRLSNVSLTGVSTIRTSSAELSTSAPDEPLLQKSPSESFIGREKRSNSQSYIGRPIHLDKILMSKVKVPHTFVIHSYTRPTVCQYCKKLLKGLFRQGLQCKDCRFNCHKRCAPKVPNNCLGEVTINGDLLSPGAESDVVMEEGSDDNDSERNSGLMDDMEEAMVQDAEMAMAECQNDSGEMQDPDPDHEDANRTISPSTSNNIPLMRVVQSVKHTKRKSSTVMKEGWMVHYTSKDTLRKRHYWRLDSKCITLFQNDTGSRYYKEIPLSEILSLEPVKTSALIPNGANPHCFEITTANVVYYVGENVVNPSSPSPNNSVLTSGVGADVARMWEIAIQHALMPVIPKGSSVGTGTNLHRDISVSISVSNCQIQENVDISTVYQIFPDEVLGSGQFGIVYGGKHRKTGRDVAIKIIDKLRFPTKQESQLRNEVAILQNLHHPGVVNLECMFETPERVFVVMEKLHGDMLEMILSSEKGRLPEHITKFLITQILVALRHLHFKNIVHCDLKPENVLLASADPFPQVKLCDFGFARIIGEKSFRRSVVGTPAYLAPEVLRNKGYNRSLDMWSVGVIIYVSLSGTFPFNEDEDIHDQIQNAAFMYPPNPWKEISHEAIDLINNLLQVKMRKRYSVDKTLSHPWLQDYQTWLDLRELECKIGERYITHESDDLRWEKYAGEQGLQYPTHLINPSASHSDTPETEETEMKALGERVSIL
RBBP9 inhibitor = human RBBP9 hydrolase inhibition. O75884. recombinant RBBP9, FP-Rh probe fluorescence polarization. inhibition, % at 7.94 µM. 0.2% of 220,000 active. AID 1515;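 active = inhibition above the campaign mean of all tested compounds plus 3 SD, cut at about 14% in these data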;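 also: plate controls were DMSO wells with RBBP9 for no effect and wells lacking RBBP9 protein for full effect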
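Measured by: FP readout at 525/598 nm; material: recombinant human RBBP9; also added: Serine-hydrolase probe FP-Rh, 375 nM pre-mixing; medium: Tris buffer pH 8.0, NaCl, Pluronic; replication: one well per compound; doses: one concentration, 7.94 µM nominal, 0.794% DMSO; timing: preincubation 30 min plus labeling 45 min at 25 °C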
* hit, by the source's call; [ ] = remark or other dose. Rule as the data show it, unless noted: active = inhibition above about 50%; inactive = the rest.

Screening CCOc1ncccc1C(=O)Nc1nc(SC)ns1 returned EBV gp42 block -11, eIF4E 4G PPI 5, 14-3-3 Bad PPI -1, PKD1 kinase inh -3 and RBBP9 inhibitor 3.
Cn1c(=O)[nH]c2cc(Cl)cnc21 was read as EBV gp42 block 63*, eIF4E 4G PPI -2, 14-3-3 Bad PPI 18, PKD1 kinase inh 1 and RBBP9 inhibitor -5.
O=C(Nc1ccc(-c2nc3ccc(NC(=O)c4cccs4)cc3[nH]2)cc1)c1cccs1 was read as EBV gp42 block 10, eIF4E 4G PPI -41, 14-3-3 Bad PPI 82*[fluorescence artefact?], PKD1 kinase inh 12 and RBBP9 inhibitor -8.
`O=C(Nc1ccccc1)c1cc2ccccc2o1` gave EBV gp42 block 3, eIF4E 4G PPI -2, 14-3-3 Bad PPI -10, PKD1 kinase inh 2 and RBBP9 inhibitor -12.
Screening O=C(N/N=C/c1cc(Br)cc(Br)c1O)c1cccc(N2CCCC2=O)c1 returned EBV gp42 block -20, eIF4E 4G PPI -2, 14-3-3 Bad PPI -30, PKD1 kinase inh -5 and RBBP9 inhibitor -10.
Screening CCn1c(=N)c(S(=O)(=O)c2ccccc2)cc2c(=O)n3ccccc3nc21 returned EBV gp42 block -6, eIF4E 4G PPI -3, 14-3-3 Bad PPI 79*, PKD1 kinase inh -7 and RBBP9 inhibitor 5.
C=CCc1c(O)c(CC)cc2c(C)cc(=O)oc12 was read as EBV gp42 block -2, eIF4E 4G PPI -8, 14-3-3 Bad PPI 8 and RBBP9 inhibitor -13.
CCOC(=O)C1CCN(C(=O)Nc2ccc3c(c2)nc(C)n3C)CC1 was read as EBV gp42 block -11, eIF4E 4G PPI -2, 14-3-3 Bad PPI -9, PKD1 kinase inh -11 and RBBP9 inhibitor -1.
For COC(=O)c1[nH]c2ccc(Br)cc2c1NC(=O)C(C)N1CCN(C2CCCCC2)CC1 (stereo unspecified) the results were EBV gp42 block -7, eIF4E 4G PPI 3, 14-3-3 Bad PPI -4, PKD1 kinase inh -4 and RBBP9 inhibitor -12.
`C=CCOC(=O)C1C(=O)CC(C)(O)C(C(=O)OCC=C)C1c1ccc(N(C)C)cc1` (stereo unspecified) gave EBV gp42 block -8, eIF4E 4G PPI 5, 14-3-3 Bad PPI -19, PKD1 kinase inh 3 and RBBP9 inhibitor -4.
For Oc1ccc(/C=N/Nc2nc(-c3cccnc3)nc3ccccc23)c(O)c1 the results were EBV gp42 block -13, eIF4E 4G PPI -4, 14-3-3 Bad PPI 83* and RBBP9 inhibitor 8.
Cc1ccnc(NS(=O)(=O)c2ccc3c(c2)CCO3)c1 was read as EBV gp42 block -8, eIF4E 4G PPI 88*, 14-3-3 Bad PPI 5 and RBBP9 inhibitor -3.
For N/C(=N\O)C1COc2ccccc2O1 (stereo unspecified) the results were EBV gp42 block -8, eIF4E 4G PPI 0, 14-3-3 Bad PPI 84*, PKD1 kinase inh -2 and RBBP9 inhibitor -3.
Screening Cc1cc(C)c2cc3c(ccn3C3OC[C@H](O)[C@H](O)[C@H]3O)cc2n1 (stereo partly specified) returned EBV gp42 block 94*, eIF4E 4G PPI -18, 14-3-3 Bad PPI 8, PKD1 kinase inh -10 and RBBP9 inhibitor -3.
For CC(=O)O[C@@H]1[C@@H](OC(C)=O)[C@H](n2ccc3cc([N+](=O)[O-])ccc32)OC[C@@H]1OC(C)=O the results were EBV gp42 block -7, eIF4E 4G PPI -6, 14-3-3 Bad PPI -11, PKD1 kinase inh -3 and RBBP9 inhibitor -4.
Cc1cccc(S(=O)(=O)C(C#N)c2nc3ccccc3nc2N2CC(C)OC(C)C2)c1 (stereo unspecified) was read as EBV gp42 block -14, eIF4E 4G PPI 10, 14-3-3 Bad PPI 73*, PKD1 kinase inh -5 and RBBP9 inhibitor -3.
COc1cc(-c2[nH]ncc2CN2CCN(Cc3cccs3)CC2)cc(OC)c1OC was read as EBV gp42 block 0, eIF4E 4G PPI 90*, 14-3-3 Bad PPI -2, PKD1 kinase inh 3 and RBBP9 inhibitor -9.
For O=S(=O)(N/N=C/c1ccc(N2CCOCC2)cc1)c1ccc(Br)cc1 the results were EBV gp42 block 11, eIF4E 4G PPI 0, 14-3-3 Bad PPI -1, PKD1 kinase inh -6 and RBBP9 inhibitor 1.
CC(C)CNc1nc(Oc2ccc(=O)[nH]n2)nc(N(C)C)n1 was read as EBV gp42 block -10, eIF4E 4G PPI -9, 14-3-3 Bad PPI 91*, PKD1 kinase inh -3 and RBBP9 inhibitor 0.
Screening CCOCCCNc1nc2c(C)cccn2c(=O)c1/C=C1\SC(=S)N(C(C)CC)C1=O (stereo unspecified) returned EBV gp42 block 133*, eIF4E 4G PPI 2, 14-3-3 Bad PPI -4 and RBBP9 inhibitor -28.
Cn1c(-c2ccc([N+](=O)[O-])cc2)nc2ccccc21 was read as EBV gp42 block -12, eIF4E 4G PPI 6, 14-3-3 Bad PPI 17, PKD1 kinase inh -4 and RBBP9 inhibitor -3.
`CCOC(=O)C(C(=O)OCC)c1cc(Br)c2noc3c2c1C(=O)c1ccccc1-3` gave EBV gp42 block 133*, eIF4E 4G PPI 6, 14-3-3 Bad PPI -10, PKD1 kinase inh -8 and RBBP9 inhibitor -4.
Screening Cc1cc(C)c2c(c1)c(C)cc1nnc(SCC(=O)c3cccs3)n12 returned EBV gp42 block -6, eIF4E 4G PPI 0, 14-3-3 Bad PPI 73*, PKD1 kinase inh -11 and RBBP9 inhibitor -4.
Screening CC1=NOC(=O)/C1=C\c1ccc(-c2cc(Cl)ccc2Cl)o1 returned EBV gp42 block 95*, eIF4E 4G PPI -12, 14-3-3 Bad PPI 16, PKD1 kinase inh 2 and RBBP9 inhibitor -3.
Cc1c(Cl)cccc1NS(=O)(=O)c1ccc2c(c1)C1C=CCC1C(c1ccc(C(=O)O)cc1)N2 (stereo unspecified) was read as EBV gp42 block 79*, eIF4E 4G PPI 50*, 14-3-3 Bad PPI 91*, PKD1 kinase inh 0 and RBBP9 inhibitor 5.
`COc1ccccc1Nc1nc(-c2sc(NC(=O)c3ccccc3)nc2C)cs1` gave EBV gp42 block -6, eIF4E 4G PPI -2, 14-3-3 Bad PPI 20, PKD1 kinase inh 4 and RBBP9 inhibitor -1.
Screening COc1cccc(/C(O)=C/c2nc3ccc(C(=O)NCCc4cccc(C)c4)cc3[nH]c2=O)c1 returned EBV gp42 block 37, eIF4E 4G PPI 5, 14-3-3 Bad PPI -2, PKD1 kinase inh 6 and RBBP9 inhibitor -15.
For CC(C)(C)C1=Nn2c(nnc2-c2ccccc2F)SC1 the results were EBV gp42 block -27, PKD1 kinase inh 4 and RBBP9 inhibitor -5.
For CC1CCCCC1NC(=O)/C(C#N)=C/c1ccccc1F (stereo unspecified) the results were EBV gp42 block -12, eIF4E 4G PPI -3, 14-3-3 Bad PPI -12, PKD1 kinase inh -2 and RBBP9 inhibitor -4.
Cc1nc2ccc(NC(=O)N3CCCCC3)cc2nc1C was read as EBV gp42 block -12, eIF4E 4G PPI 0, 14-3-3 Bad PPI -6, PKD1 kinase inh -2 and RBBP9 inhibitor -7.
Screening O=C1Nc2ccc([N+](=O)[O-])cc2C1(O)N1CCCCCC1 (stereo unspecified) returned EBV gp42 block -8, eIF4E 4G PPI -9, 14-3-3 Bad PPI 24, PKD1 kinase inh 4 and RBBP9 inhibitor 3.
Cc1ccccc1NC(=O)Cc1nnc(N)s1 was read as EBV gp42 block -2, eIF4E 4G PPI -2, 14-3-3 Bad PPI -11 and RBBP9 inhibitor -3.
